Experimental data from ChEMBL document CHEMBL1126072, “Hydantoin bioisosteres. In vivo active spiro hydroxy acetic acid aldose reductase inhibitors” (J Med Chem, 1992).

What was measured:
[1] = target: T1, Aldo-keto reductase family 1 member B1 (Homo sapiens, UniProt P15121); assay: Inhibitory activity against human placental aldose reductase
[2] = tested on: Rattus norvegicus; assay: Effective dose was tested against the inhibition of sorbitol accumulation in sciatic nerves from streptozotocin-diabetic rats dosed at 3*25 mg/kg over 27h.; format: functional; details: Sciatic nerve
[3] = tested on: Rattus norvegicus; assay: Inhibition of sorbitol accumulation in sciatic nerves from streptozotocin-diabetic rats dosed at 3*100 mg/kg over 27h.; format: functional, Sciatic nerve
Procedure, shortened: (§1)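 Male Sprague-Dawley rats (180–220 g, 42–54 days) made diabetic with streptozotocin 85 mg/kg at 0 h. Oral gavage at 4, 7 and 24 h, dose quoted per time point. Sciatic nerve sorbitol measured with sorbitol dehydrogenase/NAD in pH 9.4 glycine. Mean (±SEM) percent inhibition against untreated diabetic controls, Student's t test on absolute sorbitol.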

[4] = tested on: Rattus norvegicus; assay: Plasma concentration at 3h after the last dose of 25 mg/kg for 5 days.; format: functional
[5] = tested on: Rattus norvegicus; assay: In vivo inhibition of sorbitol accumulation in sciatic nerves from streptozotocin-diabetic rats dosed at 1*25 mg/kg over 5 days.; format: functional, Sciatic nerve
[6] = target: T1, Aldo-keto reductase family 1 member B1; assay: Compound was tested in vitro for its inhibitory activity against human placental aldose reductase
[7] = tested on: Rattus norvegicus; assay: In vivo inhibition of sorbitol accumulation in sciatic nerves from streptozotocin-diabetic rats dosed at 3*25 mg/kg over 27h.; format: functional, Sciatic nerve
[8] = tested on: Rattus norvegicus; assay: Inhibition of sorbitol accumulation in sciatic nerves from streptozotocin-diabetic rats dosed at 3*25 mg/kg over 27h.; format: functional, Sciatic nerve
[9] = tested on: Rattus norvegicus; assay: Inhibition of sorbitol accumulation in sciatic nerves from streptozotocin-diabetic rats dosed at 3*50 mg/kg over 27h.; format: functional, Sciatic nerve; procedure, shortened: as §1
[10] = target: T1, Aldo-keto reductase family 1 member B1; assay: (§2) ARI(aldose reductase inhibitor) enantiospecificity against human placental aldose reductase.
Procedure, shortened: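 Partially purified human placental enzyme (buffer homogenate, 33000g spin, pooled peak fractions, frozen). Rate of NADPH oxidation read at 340 nm, 25 °C, 12 min, in 50 mM phosphate pH 7.1 with 0.4 M NH4SO4, 0.067 mM NADPH, 1.0 mM dl-glyceraldehyde; enzyme at 4 milliunits. Molar IC50 ± SD over n experiments, from log-linear fit with common slope.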

[11] = tested on: Rattus norvegicus; assay: Nerve concentration at 3h after the last dose of 25 mg/kg for 5 days.; format: functional
[12] = target: T1, Aldo-keto reductase family 1 member B1; assay: as §2; remark: listed apart in the source
[13] = tested on: Rattus norvegicus; assay: In vivo inhibition of sorbitol accumulation in sciatic nerves from streptozotocin-diabetic rats dosed over 5 days. at a dose of 2.5 mg/kg; format: functional; details: Sciatic nerve, 120 h
[14] = tested on: Rattus norvegicus; assay: In vivo inhibition of sorbitol accumulation in sciatic nerves from streptozotocin-diabetic rats dosed over 5 days. at a dose of 10 mg/kg; format: functional; details: Sciatic nerve, 120 h
[15] = tested on: Rattus norvegicus; assay: In vivo inhibition of sorbitol accumulation in sciatic nerves from streptozotocin-diabetic rats dosed over 27 h. at a dose of 5 mg/kg; format: functional; details: Sciatic nerve
[16] = tested on: Rattus norvegicus; assay: In vivo inhibition of sorbitol accumulation in sciatic nerves from streptozotocin-diabetic rats dosed over 27 h. at a dose of 25 mg/kg; format: functional; details: Sciatic nerve
[17] = tested on: Rattus norvegicus; assay: In vivo inhibition of sorbitol accumulation in sciatic nerves from streptozotocin-diabetic rats given one dose per day over 5 days at a dose of 25 mg/kg
[18] = tested on: Rattus norvegicus; assay: In vivo inhibition of sorbitol accumulation in sciatic nerves from streptozotocin-diabetic rats dosed over 27 h. at a dose of 10 mg/kg; format: functional; details: Sciatic nerve
[19] = tested on: Rattus norvegicus; assay: In vivo inhibition of sorbitol accumulation in sciatic nerves from streptozotocin-diabetic rats dosed over 5 days. at a dose of 5 mg/kg; format: functional; details: Sciatic nerve, 120 h
Procedure, shortened: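 Rats made diabetic with iv streptozotocin 85 mg/kg. From day 7, oral gavage once daily for 5 days. Animals killed 3 h after the last dose. Sorbitol in neutralized perchloric acid extracts of 25-mg sciatic nerve portions measured with sheep liver sorbitol dehydrogenase and NAD in pH 9.4 glycine. Percent inhibition against diabetic controls.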

[20] = tested on: Rattus norvegicus; assay: In vivo inhibition of sorbitol accumulation in sciatic nerves from streptozotocin-diabetic rats given three doses over 27 h. at a dose of 2.5 mg/kg; format: functional; details: Sciatic nerve; procedure, shortened: as §1
[21] = organism: Rattus norvegicus; assay: animal or person; details: Sciatic nerve, 120 h, read-out: Inhibition
[22] = tested on: Rattus norvegicus; assay: In vivo inhibition of sorbitol accumulation in sciatic nerves from streptozotocin-diabetic rats dosed over 5 days. at a dose of 25 mg/kg; format: functional; details: Sciatic nerve, 120 h
[23] = organism: Rattus norvegicus; assay: animal or person; details: Sciatic nerve, 27 h, read-out: Inhibition

IC50 [1] [nM] | IC50 [6] [nM] | Structure (SMILES) | ED50 [2] [mg/kg] | Inhibition [3] [%] | Tissue levels [4] [µg/mL] | Inhibition [5] [%] | Inhibition [7] [%] | Inhibition [8] [%] | inhibition in vivo at 2.5 mg/kg [13] [%] | inhibition in vivo at 10 mg/kg [14] [%] | inhibition in vivo at 5 mg/kg [15] [%] | inhibition in vivo at 25 mg/kg [16] [%] | inhibition in vivo at 10 mg/kg [18] [%] | other results
180 | 140 | C[C@@H]1C[C@@](O)(CC(=O)O)c2cc(Cl)c(Cl)cc2O1 (stereo in doubt; 18) | 8.06 |  | 19.7 | 39 | 53 | 91 |  |  |  |  |  | IC50 [10]: 156 nM; Tissue levels [11]: 6.01 µg/mL
60 | 12 | C[C@@H]1C[C@@](O)(CC(=O)O)c2cc(F)c(Cl)cc2O1 (stereo in doubt; 23) | 5.1 |  | 14.2 | 55 | 72 | 76 |  |  |  |  |  | IC50 [12]: 49.3 nM; Tissue levels [11]: 1.85 µg/mL
50.9 |  | C[C@@H]1C[C@@](O)(CC(=O)O)c2cc(Cl)c(Cl)cc2O1 (stereo in doubt; 58) |  |  |  |  |  |  | 31 | 68 | 60 | 89 | 70 | Inhibition [17]: 78%; inhibition in vivo at 5 mg/kg [19]: 34%; inhibition in vivo at 2.5 mg/kg [20]: 49%

Further lines, the compound ahead of its results:

Structure (SMILES) | IC50 [1] [nM] | IC50 [6] [nM] | ED50 [2] [mg/kg] | Inhibition [3] [%] | Tissue levels [4] [µg/mL] | Inhibition [5] [%] | Inhibition [7] [%] | Inhibition [8] [%] | inhibition in vivo at 2.5 mg/kg [13] [%] | inhibition in vivo at 10 mg/kg [14] [%] | inhibition in vivo at 5 mg/kg [15] [%] | inhibition in vivo at 25 mg/kg [16] [%] | inhibition in vivo at 10 mg/kg [18] [%] | other results
CC1(C)C[C@@](O)(CC(=O)O)c2cc(F)ccc2O1 | 3460 |  | 83.2 | 56 |  |  |  |  |  |  |  |  |  | 
O=C(O)C[C@]1(O)CCOc2ccc(F)cc21 | 600 |  | 71.4 | 61 |  |  |  |  |  |  |  |  |  | 
C[C@@H]1C[C@@](O)(CC(=O)O)c2cc(F)ccc2O1 | 200 | 310 | 23 | 92 | <0.5 | 13 | 22 | 56 |  |  |  |  |  | Inhibition [9]: 81%
C[C@@H]1C[C@@](O)(CC(=O)O)c2cc(F)c(Cl)cc2O1 (stereo in doubt; 60) |  |  |  |  |  |  |  |  | 19 | 69 | 61 | 98 | 88 | IC50 [12]: 45.5 nM; inhibition in vivo at 5 mg/kg [21]: 52%; inhibition in vivo at 25 mg/kg [22]: 97%; inhibition in vivo at 2.5 mg/kg [23]: 39%
O=C(O)Cc1nn(Cc2ccc(Br)cc2F)c(=O)c2ccccc12 [PONALRESTAT] |  |  |  |  |  |  |  |  | 0 | 81 | 57 | 85 | 81 | inhibition in vivo at 5 mg/kg [19]: 60%; inhibition in vivo at 2.5 mg/kg [20]: 12%; inhibition in vivo at 25 mg/kg [22]: 88%
